rCAG binder: binders of r(CAG) RNA repeats, primary screen, biochemical, fluorescence; r(CAG) RNA repeat, TO-PRO-1 dye displacement fluorescence; inhibition, % at 3 µM; actives 1.3% (n = 370,000); AID 651821, 2012;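 active = inhibition above the plate cutoff, the mean of all test compounds on that plate plus 3 SD, cut at about 35% in these data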;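 also: 0% = DMSO alone and 100% = 100 µM mitoxantrone as full dye displacement; higher means more dye released from RNA so lower well fluorescence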
NadD inh: inhibitors of S. aureus NadD, primary screen, biochemical, colorimetric, uHTS | purified NadD enzyme, colorimetric absorbance read-out | inhibition, % at 20 µM | actives 0.78% (n = 360,000); in the data active = inhibition above about 26%
ABHD5-PLIN5 inh: ABHD5-PLIN5 interaction inhibitors, primary screen, cell lysate, split luciferase complementation, luminescence; Perilipin-5 (Homo sapiens) + 1-acylglycerol-3-phosphate O-acyltransferase ABHD5 (Homo …; Split G. princeps luciferase complementation, 4 h; inhibition, % at 4 µM; actives 0.78% (n = 360,000); AID 602281, 2012;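 active = inhibition above the mean inhibition across every tested compound plus 3 SD, cut at about 22% in these data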;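 also: 0% = DMSO only wells and the 100% control is not disclosed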
HCV core dimer: inhibitors of HCV core protein dimerization, primary screen, biochemical, TR-FRET, high-throughput. actives 0.33% (n = 300,000). TR-FRET GST/Flag-core106 dimerization, 1536-well. inhibition, % at 5 µM. AID 1899, 2009;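 active = inhibition above the mean of all tested compounds plus 3 SD, set per screening campaign, cut at about 45% in these data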
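System – GST-tagged and Flag-tagged HCV core protein residues 1-106 · Repeats – one well for each compound · Technique – TR-FRET 671 and 617 nm emission · Doses – one concentration, 5 µM, in 0.5% DMSO · Times – 4 h, 22.5 °C incubation · Also added – Eu donor and XL665 acceptor anti-tag antibodies · Measure – percent inhibition of core106 dimerization signal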
ABHD5-PLIN5 conf: ABHD5-PLIN5 interaction inhibitors, confirmation, biochemical, luminescence; shares compounds with ABHD5-PLIN5 inh; inhibition, % at 4 µM; actives 67% (n = 2,200); AID 651612, 2012; in the data active = inhibition above about 23%;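 also: 0% = DMSO vehicle wells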
HNF4 counter: HNF4 dimerization inhibitors, counter-screen for ABHD5-PLIN5 interaction inhibitor project, biochemical, split-luciferase complementation, luminescence | actives 77% (n = 2,200) | shares compounds with ABHD5-PLIN5 inh | inhibition, % at 4 µM;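 active = mean inhibition across replicate wells exceeding the computed hit threshold, cut at about 13% in these data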;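 also: light from luciferase halves that rejoin when HNF4 fusion proteins dimerize; 0% = DMSO only wells and the 100% control is not given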
Target sequence (P41235 whole entry, looked up, the tested form may be a part): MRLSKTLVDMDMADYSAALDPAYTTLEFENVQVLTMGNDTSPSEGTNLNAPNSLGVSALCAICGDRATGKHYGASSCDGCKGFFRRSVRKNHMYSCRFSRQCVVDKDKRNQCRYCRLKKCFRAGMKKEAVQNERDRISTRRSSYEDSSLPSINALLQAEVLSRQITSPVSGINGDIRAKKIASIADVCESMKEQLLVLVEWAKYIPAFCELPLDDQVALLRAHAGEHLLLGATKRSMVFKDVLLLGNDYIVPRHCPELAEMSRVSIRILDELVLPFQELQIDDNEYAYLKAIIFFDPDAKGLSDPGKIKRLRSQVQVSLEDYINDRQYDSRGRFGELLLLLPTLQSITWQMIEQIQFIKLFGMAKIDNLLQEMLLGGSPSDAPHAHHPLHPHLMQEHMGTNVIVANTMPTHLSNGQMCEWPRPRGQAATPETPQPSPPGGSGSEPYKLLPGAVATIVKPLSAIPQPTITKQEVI
Starred values were filed as active, the others as inactive; x = no result shown. Most compounds without a hit are left out; they make up all but 2.6% or so of the library.

SMILES	rCAG binder	NadD inh	ABHD5-PLIN5 inh	HCV core dimer	ABHD5-PLIN5 conf	HNF4 counter
CC(=O)NC(c1ccc(F)c(F)c1)c1nc(-c2ccncc2)cs1 (centres undefined)	1	-6	5	x	x	x
CCN(CC)S(=O)(=O)c1ccc(C)c(NC(=O)Cc2ccc(S(=O)(=O)N3CCOCC3)s2)c1	5	1	23*	10	-1	0
CC(=O)OCC1=C(C(=O)O)N2C(=O)C(NC(=O)c3ccc(F)cc3)C2SC1 (centres undefined)	9	0	30*	-5	4	28*
O=C(OC12CCCN(C1)/C(=C/c1ccc(Cl)cc1)C2)C1CCCCC1 (centres undefined)	4	x	x	x	x	x
COC(=O)c1c[nH]c2c1-c1cc(C(=O)OCc3ccccc3)n(S(=O)(=O)c3ccc(C)cc3)c1C(=O)C2=O	6	23	-17	x	x	x
O=C(/C=C/c1ccco1)N1CCN(S(=O)(=O)/C=C/c2ccccc2)CC1	4	10	29*	23	24*	46*
COC(=O)c1cc(=O)n(Cc2cccs2)c(=Nc2ccc(F)cc2)s1	4	-8	45*	7	65*	44*
Cc1nnc(N=c2ssnc2Cl)o1	5	5	47*	x	98*	110*
CC1=CC(C)(C)Nc2ccc(OC(=O)C(C)N3C(=O)c4ccccc4C3=O)cc21 (centres undefined)	-3	2	58*	4	90*	24*
COc1ccc(CN2C[C@H](COCc3ccccc3)Oc3cccc(F)c3S2(=O)=O)cc1	5	x	x	x	x	x
CC(OC(=O)/C=C/c1ccc2ccccc2n1)C(=O)Nc1ccc(S(N)(=O)=O)cc1 (centres undefined)	13	4	25*	-2	28*	21*
N#C/C(=C/c1ccc(N2CCCCC2)o1)C(=O)Nc1ccc2ccccc2c1	-22	20	26*	x	37*	31*
COc1cccc(-c2nnc(SCC(=O)Nc3cccc4ccccc34)n2Cc2ccco2)c1	6	x	x	x	x	x
N#CC1=C(N)NC(=S)C(C(N)=O)C1c1ccc(Cl)cc1Cl (centres undefined)	1	5	57*	-6	13	101*
Cc1ccc(NC(=O)CCS(=O)(=O)c2ccccc2)cc1C	1	x	x	x	x	x
CC(CC(=O)c1cccs1)CC(=O)c1cccs1	-4	-2	-5	-6	x	x
O=C(NCc1ccccc1)C(c1ccccc1)n1c(=O)c(-c2ccco2)nc2ccccc21 (centres undefined)	26	x	74*	x	48*	12
Cc1ccc(-n2cc(-c3ccccc3)c3c(N4CCN(C)CC4)ncnc32)cc1	-1	-9	24*	-5	11	1
Cc1cccc(NC(=O)c2cc(NC(=O)C3CCCCC3C(=O)O)ccc2N2CCOCC2)c1 (centres undefined)	14	-4	0	8	x	x
Cn1cc(CN2CCC(C(=O)NC(c3ccc(F)cc3)c3ccc4ccccc4n3)CC2)c2ccccc21 (centres undefined)	1	10	24*	x	12	11
CC(=O)Oc1ccccc1C(=O)C=Cc1cccc([N+](=O)[O-])c1	9	-2	99*	x	104*	109*
CCOC(=O)c1sc(NC(C)=O)nc1C	1	-3	4	-2	x	x
Fc1ccc(F)c(Cn2ccc3ccc(-c4ccc5ccn(Cc6cc(F)ccc6F)c5c4)cc32)c1	4	x	x	x	x	x
C=CC(=O)N1C/C(=C/c2ccc(F)cc2)C(=O)/C(=C\c2ccc(F)cc2)C1	2	-7	100*	x	102*	105*
COC(=O)C1=C(C)N(CC(C)C)C(=S)NC1c1cccc(F)c1 (centres undefined)	0	x	x	x	x	x
SMILES	rCAG binder	NadD inh	ABHD5-PLIN5 inh	HCV core dimer	ABHD5-PLIN5 conf	HNF4 counter
COc1ccc(/C=C/C(=O)c2cccc(-n3cnnn3)c2)cc1O	7	-8	11	-1	x	x
C(=C\c1ccccc1)/CSc1nnc(COc2ccccc2)n1Cc1ccco1	6	x	x	x	x	x
COc1ccc(N(CC(=O)Nc2cc(C)ccc2OC)S(=O)(=O)c2c(C)noc2C)cc1	-3	-6	5	4	x	x
Cc1ccc2cc(CN(Cc3ccc4c(c3)OCO4)Cc3nnnn3Cc3ccco3)c(=O)[nH]c2c1	6	4	14	14	x	x
Cc1cc2oc(=O)sc2cc1NS(=O)(=O)c1ccccc1	10	2	39*	-11	-72	-27
N=C1C=CC(=C(c2ccc(N)cc2)c2ccc(N)cc2)C=C1	8	-1	34*	x	56*	60*
C#CCN(C[C@H]1[C@H](OC(=O)Nc2c(C)noc2C)[C@H](OC(=O)Nc2c(C)noc2C)CN(C(=O)OC(C)C)N1C(=O)OC(C)C)S(=O)(=O)c1ccc(C)cc1	7	x	x	x	x	x
C=C1C(=O)C23C(O)C1CCC2C12CCCC(C)(COC(C)=O)C1C(O)C3(O)OC2 (centres undefined)	3	-3	91*	x	92*	113*
Cc1cccc(NC(=O)Nc2nc3ncccn3c2-c2ccccc2)c1	0	x	x	x	x	x
COCC1=C(C(=O)OC)C(c2ccco2)n2ncnc2N1 (centres undefined)	5	0	38*	-4	-3	9
CC1=C(C(=O)N(C(C)C)C(C)C)CC(CC(=O)NCCc2ccccn2)C(=O)N1CCCN1CCCC1=O (centres undefined)	-2	-6	-2	x	x	x
CCCNC(=O)C1(C)CCCN(C(=O)Cc2ccc(OC)c(OC)c2)C1 (centres undefined)	16	2	-4	x	x	x
Cn1nnnc1Sc1ncnc2scc(-c3ccc[nH]3)c12	3	4	42*	x	40*	37*
Cc1cccc(C)c1NC(=O)C1c2ccccc2OCC(=O)N1CCc1c[nH]c2ccccc12 (centres undefined)	4	4	-1	x	x	x
C/C=C/C(=O)N1CC2(CC(c3cccc(NC(=O)/C(C)=C/C)c3)=NO2)C[C@H]1C(N)=O (some centres undefined)	-1	2	-3	-13	x	x
CC(=O)Nc1ccc(S(=O)(=O)Nc2ccc(S(=O)(=O)N3CCCC3)cc2)cc1	3	-3	2	-4	x	x
CCn1c2ccccc2c2cc(NC(=O)CSc3nnc(C4CC4)n3Cc3ccco3)ccc21	12	32*	31*	37	11	25*
CCOC(=O)c1c(-c2ccco2)csc1NC(=O)COC(=O)c1cnccn1	30	20	25*	67*	18	15*
O=C(CCN1C(=O)S/C(=C\c2ccc(Cl)cc2)C1=O)Nc1ccc(C(=O)O)cc1	-1	1	-4	17	x	x
CCCCCCN1C[C@@H](O)[C@H](n2cc(-c3ccc(F)cc3)nn2)C[C@@H]1c1ccc(C)cc1	4	6	-3	x	x	x
Oc1ccccc1C1CC(c2cccs2)=NC(c2ccc(Cl)cc2)N1 (centres undefined)	15	-3	8	2	x	x
O=C(/C=C/c1cccnc1)c1ccc(F)c(F)c1	3	2	71*	6	97*	95*
O=C(CCCN1C(=O)/C(=C\c2ccccc2)SC1=S)Nc1ccc(C(=O)O)cc1	3	9	6	0	x	x
